{"source": "paper PMC3240942", "about": "(Molecular cell, 2011)", "key": {"[1]": {"target": "T1, Sirt1 (Mus musculus, UniProt Q923E4)", "T1 sequence (Q923E4 1-737)": "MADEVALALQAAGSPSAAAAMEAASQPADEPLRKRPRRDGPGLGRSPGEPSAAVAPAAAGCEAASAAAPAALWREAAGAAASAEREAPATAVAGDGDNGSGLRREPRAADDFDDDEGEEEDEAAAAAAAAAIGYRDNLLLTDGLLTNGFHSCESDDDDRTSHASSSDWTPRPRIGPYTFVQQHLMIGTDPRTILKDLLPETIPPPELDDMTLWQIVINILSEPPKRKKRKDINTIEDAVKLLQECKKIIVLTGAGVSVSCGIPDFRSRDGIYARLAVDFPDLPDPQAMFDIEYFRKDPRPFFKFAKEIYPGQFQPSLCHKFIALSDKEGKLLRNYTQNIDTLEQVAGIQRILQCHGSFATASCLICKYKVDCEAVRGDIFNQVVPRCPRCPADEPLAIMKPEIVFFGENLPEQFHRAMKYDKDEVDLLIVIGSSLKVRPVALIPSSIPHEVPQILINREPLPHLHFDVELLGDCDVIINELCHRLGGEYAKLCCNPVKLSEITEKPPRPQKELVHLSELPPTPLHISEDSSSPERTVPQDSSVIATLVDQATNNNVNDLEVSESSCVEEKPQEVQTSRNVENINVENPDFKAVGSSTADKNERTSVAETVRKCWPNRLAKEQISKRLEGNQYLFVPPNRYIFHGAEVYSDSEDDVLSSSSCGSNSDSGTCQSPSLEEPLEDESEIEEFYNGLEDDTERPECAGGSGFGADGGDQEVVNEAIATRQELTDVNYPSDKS", "assay": "Inhibition of Sirt1 deacetylation of p53 in transfected H1299 cells", "format": "cell-based", "conditions": "10-fold molar excess of expression vector, 20 μM etoposide 1 hr", "in_short": "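H1299 cells transiently co-transfected with expression vectors for p53 and V5-tagged Sirt1, plus a 10-fold molar excess of a vector expressing the Flag-tagged test peptide (with or without a nuclear localization signal). After 48 h, cells are exposed to 20 μM etoposide for 1 hr before harvest. Acetylated p53 is detected by immunoblot with an antibody specific for acetyl-K382.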"}, "[2]": {"target": "T1, Sirt1", "conditions": "binds to deacetylase core of Sirt1; ref Kim et al., 2008; Zhao et al.; cited from earlier work"}}}
{"substance": "DBC1: Deleted in Breast Cancer 1, endogenous Sirt1 inhibitor", "values": [{"measurement": "inhibition of Sirt1 activity in vivo (p53 deacetylation)", "setting": "[1]", "result": "also inhibited Sirt1 activity"}, {"measurement": "effect on Sirt1 activity", "setting": "[2]", "result": "inhibits its activity"}]}
